In ChEMBL document CHEMBL3421557, “Sesamol reduces the atherogenicity of electronegative L5 LDL in vivo and in vitro” (J Nat Prod, 2015):
The source made the active and inactive calls. The calls are words filed in the database; no cut-off is given here.

Tests used:
[1] = system: Syrian golden hamster; experiment: Toxicity in high-fat diet fed Syrian hamster assessed as mortality at 50 to 100 mg/kg, po administered for 16 weeks measured over 22 weeks; assay type: organism-based, Mesocricetus auratus; design: dose 50-100 mg/kg, route oral; conditions: in vivo, 3696 h
[2] = system: Syrian golden hamster; experiment: Antiatherogenic activity in high-fat diet fed Syrian hamster assessed as decrease in plasma very-low-density lipoprotein cholesterol level at 50 to 100 mg/kg, po administered for 16 weeks by automated analyzer relative to high-fat diet fed control; assay type: functional, organism-based; conditions: Mesocricetus auratus
Method in brief: (§1)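 High-fat-diet hamsters gavaged 50 or 100 mg/kg in 0.5% CMC for 16 weeks (n = 8/group); chow and HFD controls received vehicle. Serum from fasted blood (3000g, 10 min) was assayed for TC, TG, VLDL-C, LDL-C and HDL-C with enzymatic kits on an automated analyzer. Mean ± SD, Student's t-test versus HFD group.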

[3] = species: Homo sapiens; experiment: Activation of PI3K/Akt/eNOS signaling in HAEC assessed as inhibition of L5-induced caspase-3 activation preincubated for 30 mins followed by L5 induction measured after 24 hrs by Western blot analysis in presence of PI3K inhibitor wortmannin, Akt inhibitor, eNOS inhibitor L-NAME
Method in brief: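 Primary HAECs (passage 3–4, 2% FBS complete medium) pretreated 30 min with vehicle (0.1% DMSO) or L-NAME (0.1 mM), then 3 µM test agent 30 min, then ± L5 (50 µg/mL) 24 h. Active caspase-3 measured by immunoblot on 50 µg lysate, normalized to β-actin relative to vehicle control. Densitometry, n = 4, mean ± SD, Student's t-test.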

[4] = molecular target: T1, Nitric oxide synthase 3 (Homo sapiens) (UniProt P29474); experiment: Induction of eNOS phosphorylation in HAEC at 3 uM after 60 to 240 mins by Western blot analysis
T1 sequence (whole entry): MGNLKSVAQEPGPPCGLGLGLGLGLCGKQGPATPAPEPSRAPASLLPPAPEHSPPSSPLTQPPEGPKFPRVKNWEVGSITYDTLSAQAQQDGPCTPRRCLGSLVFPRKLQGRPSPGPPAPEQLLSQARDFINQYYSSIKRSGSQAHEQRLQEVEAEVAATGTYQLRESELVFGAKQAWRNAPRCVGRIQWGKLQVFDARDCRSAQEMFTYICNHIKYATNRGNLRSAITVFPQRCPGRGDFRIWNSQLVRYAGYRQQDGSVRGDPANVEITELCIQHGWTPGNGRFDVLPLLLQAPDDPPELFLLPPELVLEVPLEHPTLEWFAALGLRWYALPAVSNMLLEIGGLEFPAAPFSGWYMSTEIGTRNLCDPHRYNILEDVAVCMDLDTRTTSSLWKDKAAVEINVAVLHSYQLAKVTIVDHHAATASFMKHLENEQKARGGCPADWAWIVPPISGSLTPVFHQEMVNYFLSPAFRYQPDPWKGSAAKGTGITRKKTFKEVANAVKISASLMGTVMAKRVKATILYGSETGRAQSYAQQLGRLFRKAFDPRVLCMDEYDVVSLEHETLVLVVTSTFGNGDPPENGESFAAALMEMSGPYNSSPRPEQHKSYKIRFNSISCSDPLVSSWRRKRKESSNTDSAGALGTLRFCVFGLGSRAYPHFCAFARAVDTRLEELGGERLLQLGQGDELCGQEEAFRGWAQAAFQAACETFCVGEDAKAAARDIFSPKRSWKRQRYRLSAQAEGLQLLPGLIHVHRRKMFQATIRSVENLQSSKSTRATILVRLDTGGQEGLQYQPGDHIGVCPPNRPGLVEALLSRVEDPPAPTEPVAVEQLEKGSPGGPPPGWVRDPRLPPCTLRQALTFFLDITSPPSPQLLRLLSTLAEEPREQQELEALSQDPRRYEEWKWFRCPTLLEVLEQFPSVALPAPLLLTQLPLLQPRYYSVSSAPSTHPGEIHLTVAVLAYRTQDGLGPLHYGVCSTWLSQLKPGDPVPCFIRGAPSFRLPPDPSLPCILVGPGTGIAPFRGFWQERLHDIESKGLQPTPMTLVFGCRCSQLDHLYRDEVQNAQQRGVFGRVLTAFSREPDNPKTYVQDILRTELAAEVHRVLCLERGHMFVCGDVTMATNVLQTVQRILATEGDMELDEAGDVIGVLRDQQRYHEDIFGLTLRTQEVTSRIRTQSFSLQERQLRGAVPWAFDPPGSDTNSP
Method in brief: (§2)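 HAECs treated with 3 µM agent or vehicle (0.1% DMSO) for 10, 30, 60, 120 and 240 min. Lysates were immunoblotted for p-eNOS and p-Akt, normalized to total eNOS or Akt relative to vehicle control. Densitometry, 4 independent experiments, mean ± SD, Student's t-test.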

[5] = system: Syrian golden hamster; experiment: Antiatherogenic activity in high-fat diet fed Syrian hamster assessed as reduction of atherosclerotic lesions size in aortic arch at 100 mg/kg, po administered for 16 weeks by oil red o staining-based assay relative to high-fat diet fed control; assay type: functional, Mesocricetus auratus; design: scale not given: the % may be the effect or the level left
Method in brief: (§3)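 High-fat-diet hamsters gavaged 50 or 100 mg/kg in 0.5% CMC for 16 weeks (n = 8/group). Aorta from root to mid-descending thoracic segment was fixed in 4% PFA and stained with 0.6% Oil Red O in 60% isopropanol for 30 min. Plaque area was taken as a ratio of total luminal area from stereoscope en face images. Mean ± SD, t-test.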

[6] = species: Homo sapiens; experiment: Inhibition of L5-induced apoptosis in HAEC preincubated for 30 mins followed by L5 induction measured after 24 hrs by Hoechst 33342 and calcein-AM staining-based fluorescence microscopic analysis; assay type: functional
Method in brief: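 Subconfluent HAECs pretreated 30 min with vehicle (0.1% DMSO) or agent (0.3, 1, 3 µM), then ± L5 (50 µg/mL; L1 as negative control) for 24 h. Cells stained 10 min with 1 µM Hoechst 33342 plus calcein-AM and imaged by epifluorescence. Condensed or fragmented nuclei were scored as apoptotic; percentage of apoptotic cells from 6 samples, mean ± SD, t-test.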

[7] = system: Syrian golden hamster; experiment: Toxicity in high-fat diet fed Syrian hamster assessed as change in body weight at 50 to 100 mg/kg, po administered for 16 weeks measured over 22 weeks; assay type: organism-based, Mesocricetus auratus; design: dose 50-100 mg/kg, route oral; conditions: in vivo, 3696 h
[8] = system: Syrian golden hamster; experiment: Antiatherogenic activity in high-fat diet fed Syrian hamster assessed as decrease in plasma low-density lipoprotein cholesterol level at 50 to 100 mg/kg, po administered for 16 weeks by automated analyzer relative to high-fat diet fed control; assay type: functional, organism-based; conditions: Mesocricetus auratus; method in brief: as §1
[9] = molecular target: Oxidized low-density lipoprotein receptor 1 (Homo sapiens) (UniProt P78380); experiment: Inhibition of L5-activated LOX1-induced p38 MAPK phosphorylation in HAEC preincubated for 30 mins followed by L5 induction measured after 120 mins by Western blot analysis
Method in brief: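 HAECs pretreated 30 min with TS92 anti-LOX-1 antibody (10 µg/mL), SB203580 (2 µM) or vehicle, then ± L5 or L1 control (50 µg/mL) for 120 min. Phospho-p38 immunoblot normalized to total p38. Densitometry, 4 experiments, mean ± SD.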

[10] = system: Syrian golden hamster; experiment: Antiatherogenic activity in high-fat diet fed Syrian hamster assessed as decrease in plasma total cholesterol level at 50 to 100 mg/kg, po administered for 16 weeks by automated analyzer relative to high-fat diet fed control; assay type: functional, organism-based; conditions: Mesocricetus auratus; method in brief: as §1
[11] = system: Syrian golden hamster; experiment: Antiatherogenic activity in high-fat diet fed Syrian hamster assessed as downregulation of active caspase-3 expression in aorta at 50 to 100 mg/kg, po administered for 16 weeks by immunohistochemical analysis; assay type: functional, organism-based; conditions: Mesocricetus auratus
[12] = system: Syrian golden hamster; experiment: Antiatherogenic activity in high-fat diet fed Syrian hamster assessed as decrease in plasma L5 level at 100 mg/kg, po administered for 16 weeks by fast protein liquid chromatographic analysis (reference value: 13.7%); assay type: functional, Mesocricetus auratus; design: scale not given: the % may be the effect or the level left
[13] = species: Homo sapiens; experiment: Reversal of L5-induced Akt dephosphorylation in HAEC at 3 uM preincubated for 30 mins followed by L5 induction measured after 24 hrs by Western blot analysis
Method in brief: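 HAECs pretreated 30 min with vehicle (0.1% DMSO) or 3 µM agent, then ± L5 (50 µg/mL) for 24 h. p-Akt immunoblot normalized to β-actin relative to vehicle control. Densitometry, 4 independent experiments, mean ± SD, Student's t-test.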

[14] = species: Homo sapiens; experiment: Inhibition of L5-induced LOX1 expression in HAEC at 0.3 to 3 uM by immunoblot analysis; assay type: functional
Method in brief: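 HAECs exposed to agent at the indicated concentrations with L5 (50 µg/mL). LOX-1 immunoblot on lysates, normalized to β-actin relative to untreated control. Densitometry from 4 independent experiments, mean ± SD, Student's t-test.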

[15] = molecular target: MAP kinase p38 (Homo sapiens) (UniProt O15264+Q15759+Q16539+P53778); experiment: Activation of PI3K/Akt/eNOS signaling in HAEC assessed as inhibition of L5-induced p38 MAPK phosphorylation preincubated for 30 mins followed by L5 induction measured after 120 mins by Western blot analysis in presence of PI3K inhibitor wortmannin, Akt inhibitor, eNOS inhibitor L-NAME; assay type: protein assay
Method in brief: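 HAECs pretreated 30 min with vehicle (0.1% DMSO), wortmannin (20 nM), Akt inhibitor (2 nM) or L-NAME (0.1 mM), then ± agent (0.3, 1 or 3 µM) 30 min, then L5 (50 µg/mL) 120 min. Phospho-p38 MAPK immunoblot normalized to total p38 MAPK relative to vehicle control. Densitometry, 4 independent experiments, mean ± SD, t-test.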

[16] = system: Syrian golden hamster; experiment: Antiatherogenic activity in high-fat diet fed po dosed Syrian hamster assessed as decrease in total LDL electronegativity administered for 16 weeks by agarose gel electrophoresis; assay type: functional, organism-based; conditions: Mesocricetus auratus
Method in brief: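 Total LDL from hamsters fed 16 weeks as chow, HFD, or HFD plus 50 or 100 mg/kg by gavage in 0.5% CMC. LDL isolated by KBr ultracentrifugation with EDTA and nitrogen protection. Samples of 2.5 µg run on 0.7% agarose (90 mM Tris/90 mM boric acid, pH 8.2) at 100 V for 1.4 h to assess electronegativity.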

[17] = system: Syrian golden hamster; experiment: Antiatherogenic activity in high-fat diet fed Syrian hamster assessed as decrease in plasma trigylceride level at 50 to 100 mg/kg, po administered for 16 weeks by automated analyzer relative to high-fat diet fed control; assay type: functional, organism-based; conditions: Mesocricetus auratus; method in brief: as §1
[18] = species: Homo sapiens; experiment: Inhibition of L5-induced caspase-3 activation in HAEC preincubated for 30 mins followed by L5 induction measured after 24 hrs by immunoblot analysis; assay type: functional
Method in brief: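 HAECs pretreated 30 min with vehicle (0.1% DMSO) or agent (0.3–3 µM), then ± L5 (50 µg/mL) 24 h. Cleaved caspase-3 immunoblot normalized to β-actin relative to vehicle control. Densitometry, n = 4, mean ± SD, Student's t-test.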

[19] = molecular target: T1, Nitric oxide synthase 3 (Homo sapiens); experiment: Induction of eNOS phosphorylation in HAEC at 3 uM after 10 to 30 mins by Western blot analysis; method in brief: as §2
[20] = species: Homo sapiens; experiment: Induction of Akt phosphorylation in HAEC at 3 uM after 60 to 240 mins by Western blot analysis; method in brief: as §2
[21] = species: Homo sapiens; experiment: Induction of Akt phosphorylation in HAEC at 3 uM measured at 30 mins by Western blot analysis in presence of wortmannin and Akt inhibitor
Method in brief: (§4)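 HAECs pretreated 30 min with vehicle (0.1% DMSO), 20 nM wortmannin or 2 nM Akt inhibitor, then ± 3 µM agent for 30 min. p-Akt and p-eNOS were immunoblotted and normalized to β-actin relative to vehicle control. Densitometry, n = 4 independent experiments, mean ± SD, t-test.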

[22] = species: Homo sapiens; experiment: Induction of Akt phosphorylation in HAEC at 3 uM after 10 to 30 mins by Western blot analysis; method in brief: as §2
[23] = system: Syrian golden hamster; experiment: Antiatherogenic activity in high-fat diet fed Syrian hamster assessed as reduction of atherosclerotic lesions size in aortic arch at 50 mg/kg, po administered for 16 weeks by oil red o staining-based assay relative to high-fat diet fed control; assay type: functional, Mesocricetus auratus; design: scale not given: the % may be the effect or the level left; method in brief: as §3
[24] = system: Syrian golden hamster; experiment: Antiatherogenic activity in high-fat diet fed Syrian hamster assessed as decrease in plasma L5 level at 50 mg/kg, po administered for 16 weeks by fast protein liquid chromatographic analysis (reference value: 13.7%); assay type: functional, Mesocricetus auratus; design: scale not given: the % may be the effect or the level left
[25] = molecular target: T1, Nitric oxide synthase 3 (Homo sapiens); experiment: Induction of eNOS phosphorylation in HAEC at 3 uM measured at 30 mins by Western blot analysis in presence of wortmannin and Akt inhibitor; method in brief: as §4
[26] = system: Syrian golden hamster; experiment: Antiatherogenic activity in high-fat diet fed po dosed Syrian hamster assessed as decrease in plasma L5 level administered for 16 weeks by fast protein liquid chromatographic analysis; assay type: functional, organism-based; conditions: Mesocricetus auratus
[27] = molecular target: Oxidized low-density lipoprotein receptor 1 (Homo sapiens) (UniProt P78380); experiment: Inhibition of LOX1-induced DiI-L5 endocytosis in HAEC at 3 uM preincubated for 30 mins followed by DiI-L5 treatment measured after 8 hrs by fluorescence microscopic analysis
Method in brief: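 L5 labeled with DiI (1 mg/mL L5 with 80 µM DiI, 37 °C overnight), re-isolated by ultracentrifugation and dialyzed. HAECs were pretreated ± 3 µM agent for 30 min, then given DiI-L5 (50 µg/mL) for 8 h. Internalization was imaged by fluorescence microscopy with Hoechst nuclear counterstain.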

Oc1ccc2c(c1)OCO2
Activity [1]: Non-toxic
Activity [2]: Active
inhibition [3]: inactive
Activity [4]: inactive
Activity [5]: 47.3%
inhibition [6]: Dose-dependent effect
Activity [7]: Non-toxic
Activity [8]: Active
inhibition [9]: Dose-dependent effect
Activity [10]: Active
Activity [11]: Active
Activity [12]: 5.7%
Activity [13]: Active
inhibition [14]: Active
inhibition [15]: inactive
Activity [16]: Dose-dependent effect
Activity [17]: Active
inhibition [18]: Dose-dependent effect
Activity [19]: Active
Activity [20]: inactive
Activity [21]: inactive
Activity [22]: Active
Activity [23]: 31.5%
Activity [24]: 9.5%
Activity [25]: inactive
Activity [26]: Dose-dependent effect
inhibition [27]: Active
